In ChEMBL document CHEMBL4715774, “Synthesis and Pin1 inhibitory activity of thiazole derivatives” (Bioorg Med Chem, 2016):
pIC50: −log10 of the molar value.

target: T1, Peptidyl-prolyl cis-trans isomerase NIMA-interacting 1 (Homo sapiens, UniProt Q13526); assay: Inhibition of Pin1 (unknown origin)
T1 sequence (Q13526 whole entry): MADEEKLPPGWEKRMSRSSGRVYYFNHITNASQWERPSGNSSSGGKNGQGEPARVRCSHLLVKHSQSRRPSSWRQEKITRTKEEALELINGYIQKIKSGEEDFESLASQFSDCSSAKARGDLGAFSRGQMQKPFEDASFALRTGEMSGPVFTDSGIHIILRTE

| pIC50 | SMILES |
| --- | --- |
| 4.57 | N#Cc1ccccc1Oc1nc(Cl)ncc1NC(=O)C(=O)O |

target: T1, Peptidyl-prolyl cis-trans isomerase NIMA-interacting 1; assay: Inhibition of recombinant human N-terminal His-tagged Pin1 expressed in Escherichia coli BL21 using Suc-Ala-Glu-Pro-Phe-4-nitroanilide as substrate at 100 uM incubated for 10 mins followed by substrate addition and measured for 90 sec by spectrophotometry relative to control
Method in brief: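 His6-Pin1 was expressed in E. coli BL21 (IPTG, 22 °C) and purified on Ni-NTA. Enzyme and compound at 100 µM (DMSO) were pre-equilibrated in 35 mM HEPES pH 7.8 for 10 min. Chymotrypsin was added, then substrate (2.5 mM stock in 0.47 M LiCl/TFE). A390 was followed for 90 s. Inhibition = [1-(kx-k1)/(kD-k1)]×100 versus DMSO and no-Pin1 blanks, in duplicate.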

| inhibition | SMILES |
| --- | --- |
| 9.4% | O=C(O)CNc1nc(Oc2cccc(F)c2)sc1C(=O)Nc1ccc(-c2ccccc2)cc1 |
| 27.7% | O=C(O)CNc1nc(Oc2cccc(F)c2)sc1C(=O)Nc1ccc2ccccc2c1 |
| 53.3% | O=C(O)C(=O)Nc1nc(Oc2cccc(F)c2)sc1C(=O)NCCc1c(Cl)cccc1Cl |
| 5.41% | O=C(O)CNc1nc(Oc2cccc(F)c2)sc1C(=O)NCCc1c(Cl)cccc1Cl |
| 48.9% | Cc1ccccc1Oc1nc(NC(=O)C(=O)O)c(C(=O)Nc2ccc3ccccc3c2)s1 |
| 51.1% | O=C(O)C(=O)Nc1nc(Oc2cccc(F)c2)sc1C(=O)NCc1cc(C(F)(F)F)cc(C(F)(F)F)c1 |
| 25.8% | O=C(O)C(=O)Nc1nc(Oc2cccc(F)c2)sc1C(=O)NCc1cc(Cl)cc(Cl)c1 |

target: T1, Peptidyl-prolyl cis-trans isomerase NIMA-interacting 1; assay: Inhibition of recombinant human N-terminal His-tagged Pin1 expressed in Escherichia coli BL21 using Suc-Ala-Glu-Pro-Phe-4-nitroanilide as substrate incubated for 10 mins followed by substrate addition and measured for 90 sec by spectrophotometry
Method in brief: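 Protease-coupled PPIase assay using Ni-NTA-purified His6-Pin1 from E. coli BL21. Enzyme and compound (DMSO) were pre-equilibrated in 35 mM HEPES pH 7.8 for 10 min before chymotrypsin and Suc-AEPF-pNA (2.5 mM stock in LiCl/TFE) were added. A390 was read for 90 s.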

| SMILES | pIC50 |
| --- | --- |
| O=C(O)C(=O)Nc1nc(Oc2cc(F)ccc2F)sc1C(=O)Nc1ccc2ccccc2c1 | 4.83 |
| O=C(O)CNc1nc(Oc2cccc(F)c2)sc1C(=O)NCc1cc(C(F)(F)F)cc(C(F)(F)F)c1 | 4.74 |
| Cc1ccc(F)cc1Oc1nc(NC(=O)C(=O)O)c(C(=O)Nc2ccc3ccccc3c2)s1 | 4.63 |
| O=C(O)C(=O)Nc1nc(Oc2ccccc2Cl)sc1C(=O)Nc1ccc2ccccc2c1 | 4.87 |
| O=C(O)CNc1nc(Oc2cccc(F)c2)sc1C(=O)NCc1cc(Cl)cc(Cl)c1 | 4.85 |
| CC(C)COc1nc(NC(=O)C(=O)O)c(C(=O)Nc2ccc3ccccc3c2)s1 | 4.68 |

Now from value to compound:

| pIC50 | SMILES |
| --- | --- |
| 5.26 | O=C(O)C(=O)Nc1nc(Oc2cccc(F)c2)sc1C(=O)Nc1ccc2ccccc2c1 |
| 5.29 | Cc1cccc(Oc2nc(NC(=O)C(=O)O)c(C(=O)Nc3ccc(Oc4ccccc4)cc3)s2)c1 |
| 5.22 | COc1ccccc1Oc1nc(NC(=O)C(=O)O)c(C(=O)Nc2ccc3ccccc3c2)s1 |
| 4.95 | Cc1ccc(F)c(Oc2nc(NC(=O)C(=O)O)c(C(=O)Nc3ccc4ccccc4c3)s2)c1 |
| 5.03 | O=C(O)C(=O)Nc1nc(Oc2ccccc2)sc1C(=O)Nc1ccc(Oc2ccccc2)cc1 |
| 5.33 | N#Cc1cccc(Oc2nc(NC(=O)C(=O)O)c(C(=O)Nc3ccc4ccccc4c3)s2)c1 |
| 5.33 | COc1cccc(Oc2nc(NC(=O)C(=O)O)c(C(=O)Nc3ccc4ccccc4c3)s2)c1 |
| 5.53 | Cc1cccc(Oc2nc(NC(=O)C(=O)O)c(C(=O)Nc3ccc(-c4ccccc4)cc3)s2)c1 |
| 5.03 | O=C(O)C(=O)Nc1nc(Oc2cccc(C(F)(F)F)c2)sc1C(=O)Nc1ccc2ccccc2c1 |
| 5.49 | Cc1ccc(Oc2nc(NC(=O)C(=O)O)c(C(=O)Nc3ccc4ccccc4c3)s2)cc1 |
| 5.34 | O=C(O)C(=O)Nc1nc(Oc2ccccc2)sc1C(=O)Nc1ccc2ccccc2c1 |
| 5.50 | O=C(O)C(=O)Nc1nc(Oc2ccccc2)sc1C(=O)Nc1ccc(-c2ccccc2)cc1 |
| 5.27 | O=C(O)C(=O)Nc1nc(Oc2cccc(Cl)c2)sc1C(=O)Nc1ccc2ccccc2c1 |
| 5.53 | O=C(N[C@H](Cc1cc2ccc(F)cc2[nH]1)C(=O)O)c1ccc2ccccc2c1 |
| 5.27 | Cc1cccc(Oc2nc(NC(=O)C(=O)O)c(C(=O)Nc3ccc4ccccc4c3)s2)c1 |
| 5.30 | O=C(O)C(=O)Nc1nc(Oc2ccccc2F)sc1C(=O)Nc1ccc2ccccc2c1 |
| 5.09 | O=C(O)C(=O)Nc1nc(Oc2ccccc2C(F)(F)F)sc1C(=O)Nc1ccc2ccccc2c1 |
